Results on 32 compounds are retold here after ChEMBL document CHEMBL4765483 (J Med Chem, 2021).

What all share (conditions): Cell membrane
Test [1] concerns the target T1, Adenosine receptor A1 (Homo sapiens) (UniProt P30542).
T1 sequence (whole entry): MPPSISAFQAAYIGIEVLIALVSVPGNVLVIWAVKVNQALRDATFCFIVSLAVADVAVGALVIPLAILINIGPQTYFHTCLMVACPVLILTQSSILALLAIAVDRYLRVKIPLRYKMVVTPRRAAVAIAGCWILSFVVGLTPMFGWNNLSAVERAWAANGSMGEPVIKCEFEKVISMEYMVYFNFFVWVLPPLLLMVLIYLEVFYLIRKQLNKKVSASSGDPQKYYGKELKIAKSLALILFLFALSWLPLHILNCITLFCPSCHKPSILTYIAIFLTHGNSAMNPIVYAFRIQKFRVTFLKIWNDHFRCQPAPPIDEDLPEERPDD
In words: Displacement of [3H]DPCPX from human adenosine A1 receptor expressed in CHO cell membranes at 1 uM incubated for 60 mins by scintillation counting method.

The target of test [2] is Adenosine receptor A2a (Homo sapiens) (UniProt P29274). Description: Displacement of [3H]ZM2421385 from adenosine A2A receptor expressed in human HeLa cell membranes at 1 uM incubated for 30 mins by scintillation counting method. For orientation: In a radioligand displacement assay an active substance lowers the binding of a labelled ligand.
Adenosine receptor A2a (Homo sapiens), sequence (P29274 whole entry): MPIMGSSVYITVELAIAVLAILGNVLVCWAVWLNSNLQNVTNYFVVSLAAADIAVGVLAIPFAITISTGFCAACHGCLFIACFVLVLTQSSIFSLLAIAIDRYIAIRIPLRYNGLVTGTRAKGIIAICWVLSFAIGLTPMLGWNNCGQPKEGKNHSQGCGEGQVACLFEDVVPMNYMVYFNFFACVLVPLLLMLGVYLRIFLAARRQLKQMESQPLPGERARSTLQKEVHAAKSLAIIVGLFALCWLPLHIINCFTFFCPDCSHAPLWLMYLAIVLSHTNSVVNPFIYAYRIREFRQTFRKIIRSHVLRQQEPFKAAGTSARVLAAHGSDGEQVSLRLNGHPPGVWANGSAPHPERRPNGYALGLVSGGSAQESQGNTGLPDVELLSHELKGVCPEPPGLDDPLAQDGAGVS
The target of test [3] is T2, Adenosine receptor A3 (Homo sapiens) (UniProt P0DMS8).
T2 sequence (whole entry): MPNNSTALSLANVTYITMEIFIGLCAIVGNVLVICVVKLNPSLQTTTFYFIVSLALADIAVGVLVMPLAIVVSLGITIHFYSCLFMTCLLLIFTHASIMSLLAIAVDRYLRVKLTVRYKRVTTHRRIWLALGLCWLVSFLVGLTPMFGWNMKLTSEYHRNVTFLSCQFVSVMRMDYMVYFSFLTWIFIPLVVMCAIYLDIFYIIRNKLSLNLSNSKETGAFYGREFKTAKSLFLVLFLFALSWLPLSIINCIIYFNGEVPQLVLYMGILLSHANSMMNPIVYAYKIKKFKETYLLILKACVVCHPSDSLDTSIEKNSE
Description: Displacement of [3H]NECA from adenosine A3 receptor expressed in human HeLa cell membranes at 1 uM incubated for 180 mins by scintillation counting method. The essentials: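 hA3AR in HeLa membranes (3 pmol/mg protein) with 10 nM [3H]NECA (KD 8.7 nM); nonspecific binding with 100 μM R-PIA; incubated 180 min at 25 °C, washed, filtered, radioactivity counted.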

For test [4], the target named is T3, Adenosine receptor A2b (Homo sapiens) (UniProt P29275).
T3 sequence (whole entry): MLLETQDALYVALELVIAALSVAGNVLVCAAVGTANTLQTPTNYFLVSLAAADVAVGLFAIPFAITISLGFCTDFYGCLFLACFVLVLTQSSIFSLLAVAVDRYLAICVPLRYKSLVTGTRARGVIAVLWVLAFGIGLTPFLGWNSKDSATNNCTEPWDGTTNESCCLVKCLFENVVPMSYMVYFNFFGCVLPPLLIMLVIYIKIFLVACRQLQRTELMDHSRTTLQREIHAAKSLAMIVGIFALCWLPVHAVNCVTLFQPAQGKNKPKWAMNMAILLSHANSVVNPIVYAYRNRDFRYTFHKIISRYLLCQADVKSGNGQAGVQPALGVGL
In words: Displacement of [3H]DPCPX from human adenosine A2B receptor expressed in HEK293 cell membranes at 1 uM incubated for 30 mins by scintillation counting method.

For `CC1=C(C(N)=O)C(c2ccsc2)NC(=O)N1` (racemic), the inhibition is 2% in test [1], 18% in test [2], 1% in test [3] and 1% in test [4].
With `CC1=C(C(=O)OC2CCCCC2)C(c2cccs2)NC(=O)N1` (racemic), the inhibition in test [1] came to 7%; in test [2], 14%; in test [3], 1%; in test [4], 3%.
Consider `CC1=C(C(=O)C2CC2)C(c2ccsc2)NC(=O)N1` (racemic), for which the inhibition was found to be 2% in test [1], 4% in test [2], 1% in test [3] and 1% in test [4].
As to `CC1=C(C(=O)OC(C)(C)C)C(c2ccco2)NC(=O)N1C` (racemic), the inhibition in test [1] amounted to 44%; in test [2] it was 20%; in test [3], 54%; in test [4] it was 26%.
In the case of `CC1=C(C(=O)NC(C)C)C(c2cccs2)NC(=O)N1` (racemic), the inhibition in test [1] worked out at 2%; in test [2], 22%; in test [3], 1%; in test [4] (filed as antagonist), 40%.
With `CC1=C(C(=O)OCC(C)C)C(c2ccsc2)NC(=O)N1C` (racemic), the inhibition in test [1] was determined as 8%; in test [2], 2%; in test [3], 4%; in test [4], 1%.
For `CCCOC(=O)C1=C(C)NC(=S)NC1c1cccs1` (racemic) the same measures were 7%, 1%, 10% and 3%.
Taken in the same sequence, the figures for `CCSC(=O)C1=C(C)NC(=O)NC1c1ccco1` (racemic) were 6%, 2%, 14% and 29%.
For the compound `CCCOC(=O)C1=C(C)N(C)C(=O)NC1c1ccco1` (racemic), the inhibition is 3% in test [1], 2% in test [2], 8% in test [3] and 23% in test [4].
Taken in the same sequence, the figures for `CC(=O)C1=C(C)NC(=O)NC1c1ccsc1` (racemic) were 9%, 1%, 1% and 24%.
Take `CC1=C(C(=O)OC(C)(C)C)C(c2ccsc2)NC(=S)N1` (racemic): the inhibition turned out to be 16% in test [1], 22% in test [2], 16% in test [3] and 26% in test [4].
With `CCC(C)OC(=O)C1=C(C)NC(=O)NC1c1cccs1` (racemic), the inhibition in test [1] is 5%; in test [2], 2%; in test [3] it was 7%; in test [4], 7%.
Turning to `CC1=C(C(=O)OC(C)(C)C)C(c2cccs2)NC(=O)N1` (racemic), the inhibition in test [1] stood at 26%; in test [2] it was 10%; in test [3], 7%; in test [4] it was 38%.
For `CC1=C(C(=O)OCc2ccccc2)C(c2ccoc2)NC(=O)N1C` (racemic), the inhibition came out at 51% in test [1], 37% in test [2], 25% in test [3] and 49% in test [4] (filed as antagonist).
For the compound `CC1=C(C(N)=O)C(c2cccs2)NC(=O)N1` (racemic), the inhibition was determined as 2% in test [1], 1% in test [2], 1% in test [3] and 3% in test [4].
On to `CC1=C(C(=O)NC(C)C)C(c2ccco2)NC(=O)N1` (racemic), for which the inhibition in test [1] was 3%; in test [2], 1%; in test [3], 4%; in test [4] it was 2%.
For `CC1=C(C(=O)OC2CCCC2)C(c2cccs2)NC(=O)N1` (racemic) the same measures were 9%, 20%, 1% and 1%.
Taken in the same sequence, the figures for `COC(=O)C1=C(C)N(C)C(=O)NC1c1ccoc1` (racemic) were 15%, 5%, 7% and 7%.
In the case of `CCCOC(=O)C1=C(C)N(C)C(=O)NC1c1ccsc1` (racemic), the inhibition in test [1] turned out to be 2%; in test [2], 3%; in test [3], 11%; in test [4], 1%.
For `COC(=O)C1=C(C)NC(=O)NC1c1cccs1` (racemic) the same measures were 6%, 1%, 3% and 19%.
Regarding `CCC(CC)OC(=O)C1=C(C)NC(=O)NC1c1ccsc1` (racemic), the inhibition in test [1] worked out at 22%; in test [2], 1%; in test [3], 6%; in test [4], 26%.
Taken in the same sequence, the figures for `CC1=C(C(=O)OCc2ccccc2)C(c2ccoc2)NC(=S)N1` (racemic) were 25%, 16%, 20% and 36%.
For `CC1=C(C(=O)SC(C)C)C(c2ccsc2)NC(=O)N1` (racemic) the same measures were 24%, 2%, 1% and 14%.
As for `CCCC(=O)C1=C(C)NC(=O)NC1c1ccoc1` (racemic), the inhibition in test [1] stood at 1%; in test [2], 2%; in test [3] it was 2%; in test [4], 22%.
As to `CCN(CC)C(=O)C1=C(C)NC(=O)NC1c1cccs1` (racemic), the inhibition in test [1] was determined as 13%; in test [2] it was 15%; in test [3], 31%; in test [4], 22%.
Taken in the same sequence, the figures for `CCOC(=O)C1=C(C)NC(=O)N[C@H]1c1ccsc1` were 5%, 21%, 3% and 19%.
For `CC1=C(C(=O)OCC(C)C)C(c2ccco2)NC(=S)N1` (racemic) the same measures were 7%, 30%, 10% and 18%.
Taken in the same sequence, the figures for `CC1=C(C(=O)OC(C)C)[C@H](c2ccco2)NC(=S)N1` were 10%, 6%, 2% and 12%.
For `CCSC(=O)C1=C(C)NC(=O)NC1c1ccsc1` (racemic), the inhibition in test [1] turned out to be 11%; in test [2], 1%; in test [3], 2%; in test [4] it was 17%.
For `CC1=C(C(=O)OCC(C)C)C(c2ccoc2)NC(=O)N1C` (racemic) the same measures were 4%, 4%, 16% and 1%.
As to `CC1=C(C(=O)OCc2ccccc2)C(c2ccsc2)NC(=S)N1` (racemic), the inhibition in test [1] was found to be 3%; in test [2], 16%; in test [3], 2%; in test [4], 10%.
As to `CC1=C(C(N)=O)C(c2ccoc2)NC(=O)N1` (racemic), the inhibition came out at 1% in test [1], 3% in test [2], 2% in test [3] and 6% in test [4].

The inhibition is how much of the control response was suppressed. A low value points to a weak effect.
